Active and inactive are the calls of the source. The rule behind the calls is not given here.
Columns and labels:
[1] = organism: Sus scrofa; test: Inhibition of pig malic dehydrogenase at 100 ug/ml
[2] = target: Protease (Human immunodeficiency virus 1, UniProt Q9YQ12); test: Inhibition of HIV1 protease-mediated proteolysis of rabbit muscle lactate dehydrogenase by spectrophotometry; type: single protein
Outline: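 Purified HIV-1 protease (0.8 µg) with rabbit muscle LDH (0.5–2 mg/ml) in 80 mM Na acetate pH 4.7, 1 mM EDTA, 1 mM DTT, 0.2 M NaCl, 37°, 10–60 min. Aliquots were diluted into 0.1 M K phosphate pH 7.0, 30 min RT. Residual LDH was read as NADH loss at 340 nm (7.6 mM pyruvate, 0.2 mM NADH, 37°) from initial slopes. Controls lacked protease.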

[3] = test system: MOLT-4; test: Cytotoxicity against human MOLT4 cells; type: functional, cell-based
[4] = target: T1, ATP-citrate synthase (Rattus norvegicus) (UniProt P16638); test: Inhibition of rat ATP citrate lyase at 100 ug/ml
T1 sequence (whole entry): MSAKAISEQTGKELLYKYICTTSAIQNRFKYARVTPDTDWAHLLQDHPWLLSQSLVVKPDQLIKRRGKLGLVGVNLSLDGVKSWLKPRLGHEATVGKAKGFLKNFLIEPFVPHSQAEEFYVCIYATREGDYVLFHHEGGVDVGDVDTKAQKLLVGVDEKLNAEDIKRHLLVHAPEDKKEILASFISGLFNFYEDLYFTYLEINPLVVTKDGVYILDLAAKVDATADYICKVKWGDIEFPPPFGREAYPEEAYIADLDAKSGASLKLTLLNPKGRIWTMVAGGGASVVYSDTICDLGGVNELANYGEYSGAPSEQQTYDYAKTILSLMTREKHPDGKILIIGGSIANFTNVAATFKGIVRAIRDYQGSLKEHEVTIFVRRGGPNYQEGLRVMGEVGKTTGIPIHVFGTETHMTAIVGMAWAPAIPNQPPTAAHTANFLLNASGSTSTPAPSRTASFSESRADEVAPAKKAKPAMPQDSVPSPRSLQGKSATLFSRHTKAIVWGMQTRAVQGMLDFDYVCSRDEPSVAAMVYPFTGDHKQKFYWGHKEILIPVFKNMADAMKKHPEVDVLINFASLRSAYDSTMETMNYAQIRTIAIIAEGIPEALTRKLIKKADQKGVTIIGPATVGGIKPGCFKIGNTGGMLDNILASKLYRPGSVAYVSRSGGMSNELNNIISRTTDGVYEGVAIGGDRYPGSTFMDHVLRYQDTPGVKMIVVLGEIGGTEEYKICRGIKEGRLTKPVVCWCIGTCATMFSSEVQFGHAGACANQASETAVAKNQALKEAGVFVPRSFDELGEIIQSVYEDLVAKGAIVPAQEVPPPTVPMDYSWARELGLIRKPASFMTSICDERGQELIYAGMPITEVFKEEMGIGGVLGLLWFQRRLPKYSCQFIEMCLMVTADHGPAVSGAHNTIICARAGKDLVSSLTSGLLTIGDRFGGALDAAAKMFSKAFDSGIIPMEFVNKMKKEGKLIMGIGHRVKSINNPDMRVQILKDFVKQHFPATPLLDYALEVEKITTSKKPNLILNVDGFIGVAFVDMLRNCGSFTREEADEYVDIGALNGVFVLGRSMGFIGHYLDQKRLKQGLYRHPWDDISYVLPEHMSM

Protease, sequence (Q9YQ12 whole entry): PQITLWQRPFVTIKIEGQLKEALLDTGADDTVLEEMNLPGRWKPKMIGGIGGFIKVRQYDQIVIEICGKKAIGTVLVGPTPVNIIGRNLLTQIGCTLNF

| Structure (SMILES) | Activity [1] | IC50 [2] [µM] | Activity [3] | Activity [4] |
| --- | --- | --- | --- | --- |
| O=C(O)CCCC#CC#C/C=C/CC/C=C/C#C/C=C/Br | inactive | 6 | Active | inactive |
| O=C(O)CCCC#CC#C/C=C/CCCCC#C/C=C/Br | inactive | 8 | Active | inactive |
| O=C(O)CCCC#C/C=C/CCCC/C=C/C#C/C=C/Br | inactive | 10 | Active | inactive |
| O=C(O)CCCC#CC#C/C=C/CCCC/C=C/C#CBr | inactive | 7 | Active | inactive |
| O=C(O)CCCC#CC#C/C=C/CCCCCC/C=C/Br | inactive | 12 | Active | inactive |
| COC(=O)CCCC#CC#C/C=C/CCCCCC/C=C/Br | inactive | 10 | Active | inactive |

Source: ChEMBL document CHEMBL1149737, “Brominated polyacetylenic acids from the marine sponge Xestospongia muta: inhibitors of HIV protease” (J Nat Prod, 1992)
